From ChEMBL document CHEMBL1154352, “Toll-like receptor 7 selective synthetic oligoribonucleotide agonists: synthesis and structure-activity relationship studies” (J Med Chem, 2009)

What was measured:
[1] = molecular target: T1, Toll-like receptor 7 (Homo sapiens) (UniProt Q9NYK1); experiment: Activation of human TLR7 expressed in HEK293XL assessed as fold induction of NF-kappaB activity at 50 ug/ml after 18 hrs by reporter gene assay relative to control
T1 sequence (whole entry): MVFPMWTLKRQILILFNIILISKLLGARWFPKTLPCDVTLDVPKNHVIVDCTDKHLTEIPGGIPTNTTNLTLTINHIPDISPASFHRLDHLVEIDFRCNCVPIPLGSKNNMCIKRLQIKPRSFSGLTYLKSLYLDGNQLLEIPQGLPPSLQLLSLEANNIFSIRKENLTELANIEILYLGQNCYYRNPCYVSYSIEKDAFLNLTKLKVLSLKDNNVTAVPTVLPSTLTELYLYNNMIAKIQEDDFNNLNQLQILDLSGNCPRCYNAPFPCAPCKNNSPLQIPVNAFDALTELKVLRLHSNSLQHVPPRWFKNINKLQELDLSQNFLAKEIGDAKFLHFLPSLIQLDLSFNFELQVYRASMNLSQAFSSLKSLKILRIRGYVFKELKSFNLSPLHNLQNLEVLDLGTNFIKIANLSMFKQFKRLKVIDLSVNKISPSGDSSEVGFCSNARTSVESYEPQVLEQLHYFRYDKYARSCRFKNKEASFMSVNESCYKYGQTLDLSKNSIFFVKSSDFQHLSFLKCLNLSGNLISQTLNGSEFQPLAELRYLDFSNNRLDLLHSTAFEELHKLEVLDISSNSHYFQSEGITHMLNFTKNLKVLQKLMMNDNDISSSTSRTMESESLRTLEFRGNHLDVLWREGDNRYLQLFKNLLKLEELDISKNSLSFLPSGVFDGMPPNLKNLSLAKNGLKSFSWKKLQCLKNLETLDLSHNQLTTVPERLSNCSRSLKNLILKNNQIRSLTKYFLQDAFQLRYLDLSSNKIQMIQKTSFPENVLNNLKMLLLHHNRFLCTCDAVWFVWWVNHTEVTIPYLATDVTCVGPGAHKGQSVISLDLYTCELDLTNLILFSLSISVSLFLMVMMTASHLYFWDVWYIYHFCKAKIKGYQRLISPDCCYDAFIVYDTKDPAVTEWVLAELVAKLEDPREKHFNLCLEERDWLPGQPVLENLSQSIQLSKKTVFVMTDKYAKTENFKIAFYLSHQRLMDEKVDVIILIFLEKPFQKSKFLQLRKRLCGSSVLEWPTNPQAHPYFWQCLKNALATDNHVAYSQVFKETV
Summary of the method: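 HEK293 cells stably expressing human TLR7 or TLR8, transiently transfected with SEAP reporter plasmid; medium replaced, SIMRA compounds added, 18 h incubation. Supernatant SEAP measured by QuantiBlue; expressed as fold increase in NF-κB activity over PBS control. Tabulated data at 50 μg/mL, representative of three independent experiments.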

[2] = organism: Homo sapiens; experiment: Ratio of human TLR7 activity to human TLR8 activity
Summary of the method: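 TLR7/TLR8 ratio computed from fold NF-κB (SEAP reporter) activation in HEK293 cells stably expressing human TLR7 versus TLR8, compounds at 50 μg/mL, 18 h exposure; representative of three independent experiments.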

| fold change (FC) [1] | Ratio [2] | SMILES |
| --- | --- | --- |
| 20.7 | 41.4 | Nc1ccn([C@@H]2O[C@H](COP(=O)(S)O[C@H]3[C@@H](O)[C@H](n4cnc5c(N)ncnc54)O[C@@H]3COP(=O)(S)O[C@H]3[C@@H](O)[C@H](n4ccc5c(=O)[nH]c(N)nc54)O[C@@H]3COP(=O)(S)O[C@H]3[C@@H](O)[C@H](n4ccc(N)nc4=O)O[C@@H]3COP(=O)(S)O[C@H]3[C@@H](O)[C@H](n4ccc5c(=O)[nH]c(N)nc54)O[C@@H]3COP(=O)(S)O[C@H]3[C@@H](O)[C@H](n4ccc(=O)[nH]c4=O)O[C@@H]3COP(=O)(S)O[C@H]3[C@@H](O)[C@H](n4ccc5c(=O)[nH]c(N)nc54)O[C@@H]3COP(=O)(S)O[C@H]3[C@@H](O)[C@H](n4cnc5c(N)ncnc54)O[C@@H]3COP(=O)(S)O[C@H]3[C@@H](O)[C@H](n4cnc5c(N)ncnc54)O[C@@H]3CO)[C@@H](OP(=O)(S)OC[C@H]3O[C@@H](n4ccc(=O)[nH]c4=O)[C@H](O)[C@@H]3OP(=O)(S)OC[C@H]3O[C@@H](n4ccc(=O)[nH]c4=O)[C@H](O)[C@@H]3OP(=O)(S)OCC(O)COP(=O)(S)O[C@H]3[C@@H](O)[C@H](n4ccc(=O)[nH]c4=O)O[C@@H]3COP(=O)(S)O[C@H]3[C@@H](O)[C@H](n4ccc(=O)[nH]c4=O)O[C@@H]3COP(=O)(S)O[C@H]3[C@@H](O)[C@H](n4ccc(N)nc4=O)O[C@@H]3COP(=O)(S)O[C@H]3[C@@H](O)[C@H](n4cnc5c(N)ncnc54)O[C@@H]3COP(=O)(S)O[C@H]3[C@@H](O)[C@H](n4ccc5c(=O)[nH]c(N)nc54)O[C@@H]3COP(=O)(S)O[C@H]3[C@@H](O)[C@H](n4ccc(N)nc4=O)O[C@@H]3COP(=O)(S)O[C@H]3[C@@H](O)[C@H](n4ccc5c(=O)[nH]c(N)nc54)O[C@@H]3COP(=O)(S)O[C@H]3[C@@H](O)[C@H](n4ccc(=O)[nH]c4=O)O[C@@H]3COP(=O)(S)O[C@H]3[C@@H](O)[C@H](n4ccc5c(=O)[nH]c(N)nc54)O[C@@H]3COP(=O)(S)O[C@H]3[C@@H](O)[C@H](n4cnc5c(N)ncnc54)O[C@@H]3COP(=O)(S)O[C@H]3[C@@H](O)[C@H](n4cnc5c(N)ncnc54)O[C@@H]3CO)[C@H]2O)c(=O)n1 (stereo partly drawn) |
| 26.7 | 66.8 | Nc1ccn([C@@H]2O[C@H](COP(=O)(S)O[C@H]3[C@@H](O)[C@H](n4ccc5c(=O)[nH]c(N)nc54)O[C@@H]3CO[C@H]3[C@@H](O)[C@H](n4cnc5c(N)ncnc54)O[C@@H]3COP(=O)(S)O[C@H]3[C@@H](O)[C@H](n4ccc5c(=O)[nH]c(N)nc54)O[C@@H]3COP(=O)(S)O[C@H]3[C@@H](O)[C@H](n4ccc(=O)[nH]c4=O)O[C@@H]3COP(=O)(S)O[C@H]3[C@@H](O)[C@H](n4ccc(N)nc4=O)O[C@@H]3COP(=O)(S)O[C@H]3[C@@H](O)[C@H](n4ccc5c(=O)[nH]c(N)nc54)O[C@@H]3COP(=O)(S)O[C@H]3[C@@H](O)[C@H](n4ccc(=O)[nH]c4=O)O[C@@H]3COP(=O)(S)O[C@H]3[C@@H](O)[C@H](n4ccc(=O)[nH]c4=O)O[C@@H]3CO)[C@@H](OP(=O)(S)OC[C@H]3O[C@@H](n4ccc(=O)[nH]c4=O)[C@H](O)[C@@H]3OP(=O)(S)OC[C@H]3O[C@@H](n4ccc(=O)[nH]c4=O)[C@H](O)[C@@H]3OP(=O)(S)OCC(O)COP(=O)(S)O[C@H]3[C@@H](O)[C@H](n4ccc(=O)[nH]c4=O)O[C@@H]3COP(=O)(S)O[C@H]3[C@@H](O)[C@H](n4ccc(=O)[nH]c4=O)O[C@@H]3COP(=O)(S)O[C@H]3[C@@H](O)[C@H](n4ccc(N)nc4=O)O[C@@H]3COP(=O)(S)O[C@H]3[C@@H](O)[C@H](n4ccc5c(=O)[nH]c(N)nc54)O[C@@H]3CO[C@H]3[C@@H](O)[C@H](n4cnc5c(N)ncnc54)O[C@@H]3COP(=O)(S)O[C@H]3[C@@H](O)[C@H](n4ccc5c(=O)[nH]c(N)nc54)O[C@@H]3COP(=O)(S)O[C@H]3[C@@H](O)[C@H](n4ccc(=O)[nH]c4=O)O[C@@H]3COP(=O)(S)O[C@H]3[C@@H](O)[C@H](n4ccc(N)nc4=O)O[C@@H]3COP(=O)(S)O[C@H]3[C@@H](O)[C@H](n4ccc5c(=O)[nH]c(N)nc54)O[C@@H]3COP(=O)(S)O[C@H]3[C@@H](O)[C@H](n4ccc(=O)[nH]c4=O)O[C@@H]3COP(=O)(S)O[C@H]3[C@@H](O)[C@H](n4ccc(=O)[nH]c4=O)O[C@@H]3CO)[C@H]2O)c(=O)n1 (stereo partly drawn) |
| 27.6 | 69 | Nc1ccn([C@@H]2O[C@H](CO)[C@@H](OP(=O)(S)OC[C@H]3O[C@@H](n4ccc(=O)[nH]c4=O)[C@H](O)[C@@H]3OP(=O)(S)OC[C@H]3O[C@@H](n4ccc5c(=O)[nH]c(N)nc54)[C@H](O)[C@@H]3OP(=O)(S)OC[C@H]3O[C@@H](n4cnc5c(N)ncnc54)[C@H](O)[C@@H]3OP(=O)(S)OC[C@H]3O[C@@H](n4ccc5c(=O)[nH]c(N)nc54)[C@H](O)[C@@H]3OP(=O)(S)OC[C@H]3O[C@@H](n4cnc5c(N)ncnc54)[C@H](O)[C@@H]3OP(=O)(S)OC[C@H]3O[C@@H](n4cnc5c(N)ncnc54)[C@H](O)[C@@H]3OP(=O)(S)OC[C@H]3O[C@@H](n4ccc5c(=O)[nH]c(N)nc54)[C@H](O)[C@@H]3OP(=O)(S)OC[C@H]3O[C@@H](n4ccc(N)nc4=O)[C@H](O)[C@@H]3OP(=O)(S)OC[C@H]3O[C@@H](n4ccc(=O)[nH]c4=O)[C@H](O)[C@@H]3OP(=O)(S)OC[C@H]3O[C@@H](n4ccc(=O)[nH]c4=O)[C@H](O)[C@@H]3OP(=O)(S)OCC(O)COP(=O)(S)O[C@H]3[C@@H](O)[C@H](n4ccc(=O)[nH]c4=O)O[C@@H]3COP(=O)(S)O[C@H]3[C@@H](O)[C@H](n4ccc(=O)[nH]c4=O)O[C@@H]3COP(=O)(S)O[C@H]3[C@@H](O)[C@H](n4ccc(N)nc4=O)O[C@@H]3COP(=O)(S)O[C@H]3[C@@H](O)[C@H](n4ccc5c(=O)[nH]c(N)nc54)O[C@@H]3COP(=O)(S)O[C@H]3[C@@H](O)[C@H](n4cnc5c(N)ncnc54)O[C@@H]3COP(=O)(S)O[C@H]3[C@@H](O)[C@H](n4cnc5c(N)ncnc54)O[C@@H]3COP(=O)(S)O[C@H]3[C@@H](O)[C@H](n4ccc5c(=O)[nH]c(N)nc54)O[C@@H]3COP(=O)(S)O[C@H]3[C@@H](O)[C@H](n4cnc5c(N)ncnc54)O[C@@H]3COP(=O)(S)O[C@H]3[C@@H](O)[C@H](n4ccc5c(=O)[nH]c(N)nc54)O[C@@H]3COP(=O)(S)O[C@H]3[C@@H](O)[C@H](n4ccc(=O)[nH]c4=O)O[C@@H]3COP(=O)(S)O[C@H]3[C@@H](O)[C@H](n4ccc(N)nc4=O)O[C@@H]3CO)[C@H]2O)c(=O)n1 (stereo partly drawn) |
| 22.9 | 114 | Nc1ccn([C@@H]2O[C@H](COP(=O)(S)O[C@H]3[C@@H](O)[C@H](n4cnc5c(N)ncnc54)O[C@@H]3COP(=O)(S)O[C@H]3[C@@H](O)[C@H](n4ccc5c(=O)[nH]c(N)nc54)O[C@@H]3COP(=O)(S)O[C@H]3[C@@H](O)[C@H](n4ccc(=O)[nH]c4=O)O[C@@H]3COP(=O)(S)O[C@H]3[C@@H](O)[C@H](n4ccc(=O)[nH]c4=O)O[C@@H]3COP(=O)(S)O[C@H]3[C@@H](O)[C@H](n4cnc5c(N)ncnc54)O[C@@H]3COP(=O)(S)O[C@H]3[C@@H](O)[C@H](n4cnc5c(N)ncnc54)O[C@@H]3CO)[C@@H](OP(=O)(S)OC[C@H]3O[C@@H](n4ccc5c(=O)[nH]c(N)nc54)[C@H](O)[C@@H]3OP(=O)(S)OC[C@H]3O[C@@H](n4ccc(N)nc4=O)[C@H](O)[C@@H]3OP(=O)(S)OC[C@H]3O[C@@H](n4ccc(=O)[nH]c4=O)[C@H](O)[C@@H]3OP(=O)(S)OC[C@H]3O[C@@H](n4ccc5c(=O)[nH]c(N)nc54)[C@H](O)[C@@H]3OP(=O)(S)OCC(O)COP(=O)(S)O[C@H]3[C@@H](O)[C@H](n4ccc5c(=O)[nH]c(N)nc54)O[C@@H]3COP(=O)(S)O[C@H]3[C@@H](O)[C@H](n4ccc(=O)[nH]c4=O)O[C@@H]3COP(=O)(S)O[C@H]3[C@@H](O)[C@H](n4ccc(N)nc4=O)O[C@@H]3COP(=O)(S)O[C@H]3[C@@H](O)[C@H](n4ccc5c(=O)[nH]c(N)nc54)O[C@@H]3COP(=O)(S)O[C@H]3[C@@H](O)[C@H](n4ccc(N)nc4=O)O[C@@H]3COP(=O)(S)O[C@H]3[C@@H](O)[C@H](n4cnc5c(N)ncnc54)O[C@@H]3COP(=O)(S)O[C@H]3[C@@H](O)[C@H](n4ccc5c(=O)[nH]c(N)nc54)O[C@@H]3COP(=O)(S)O[C@H]3[C@@H](O)[C@H](n4ccc(=O)[nH]c4=O)O[C@@H]3COP(=O)(S)O[C@H]3[C@@H](O)[C@H](n4ccc(=O)[nH]c4=O)O[C@@H]3COP(=O)(S)O[C@H]3[C@@H](O)[C@H](n4cnc5c(N)ncnc54)O[C@@H]3COP(=O)(S)O[C@H]3[C@@H](O)[C@H](n4cnc5c(N)ncnc54)O[C@@H]3CO)[C@H]2O)c(=O)n1 (stereo partly drawn) |
